Molecular target: Histone acetyltransferase p300 (Homo sapiens, UniProt Q09472)
Test: Inhibition of human p300 HAT domain (1195 to 1673 residues) using histone H3 peptide and acetyl-coA as substrates preincubated for 10 mins followed by substrate addition and measured after 30 mins by beckman scintillation counting analysis
Outline: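 Recombinant human p300 HAT domain (10 nM) was preincubated with a dilution series of inhibitor for 10 min at 25 °C in 50 mM phosphate buffer, pH 7.0, with 0.01% Brij-35. The reaction was started with histone H3(1-21) peptide (20 μM) and Ac-CoA (1 μM ³H-Ac-CoA plus 19 μM unlabelled) and run 30 min at 25 °C. It was stopped with formic acid, spotted on P81 paper, washed 3× with 50 mM NaHCO₃, and counted by scintillation. IC50 came from a sigmoidal fit, mean of ≥3 experiments.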

Histone acetyltransferase p300, sequence (Q09472 whole entry, the tested form may be a part): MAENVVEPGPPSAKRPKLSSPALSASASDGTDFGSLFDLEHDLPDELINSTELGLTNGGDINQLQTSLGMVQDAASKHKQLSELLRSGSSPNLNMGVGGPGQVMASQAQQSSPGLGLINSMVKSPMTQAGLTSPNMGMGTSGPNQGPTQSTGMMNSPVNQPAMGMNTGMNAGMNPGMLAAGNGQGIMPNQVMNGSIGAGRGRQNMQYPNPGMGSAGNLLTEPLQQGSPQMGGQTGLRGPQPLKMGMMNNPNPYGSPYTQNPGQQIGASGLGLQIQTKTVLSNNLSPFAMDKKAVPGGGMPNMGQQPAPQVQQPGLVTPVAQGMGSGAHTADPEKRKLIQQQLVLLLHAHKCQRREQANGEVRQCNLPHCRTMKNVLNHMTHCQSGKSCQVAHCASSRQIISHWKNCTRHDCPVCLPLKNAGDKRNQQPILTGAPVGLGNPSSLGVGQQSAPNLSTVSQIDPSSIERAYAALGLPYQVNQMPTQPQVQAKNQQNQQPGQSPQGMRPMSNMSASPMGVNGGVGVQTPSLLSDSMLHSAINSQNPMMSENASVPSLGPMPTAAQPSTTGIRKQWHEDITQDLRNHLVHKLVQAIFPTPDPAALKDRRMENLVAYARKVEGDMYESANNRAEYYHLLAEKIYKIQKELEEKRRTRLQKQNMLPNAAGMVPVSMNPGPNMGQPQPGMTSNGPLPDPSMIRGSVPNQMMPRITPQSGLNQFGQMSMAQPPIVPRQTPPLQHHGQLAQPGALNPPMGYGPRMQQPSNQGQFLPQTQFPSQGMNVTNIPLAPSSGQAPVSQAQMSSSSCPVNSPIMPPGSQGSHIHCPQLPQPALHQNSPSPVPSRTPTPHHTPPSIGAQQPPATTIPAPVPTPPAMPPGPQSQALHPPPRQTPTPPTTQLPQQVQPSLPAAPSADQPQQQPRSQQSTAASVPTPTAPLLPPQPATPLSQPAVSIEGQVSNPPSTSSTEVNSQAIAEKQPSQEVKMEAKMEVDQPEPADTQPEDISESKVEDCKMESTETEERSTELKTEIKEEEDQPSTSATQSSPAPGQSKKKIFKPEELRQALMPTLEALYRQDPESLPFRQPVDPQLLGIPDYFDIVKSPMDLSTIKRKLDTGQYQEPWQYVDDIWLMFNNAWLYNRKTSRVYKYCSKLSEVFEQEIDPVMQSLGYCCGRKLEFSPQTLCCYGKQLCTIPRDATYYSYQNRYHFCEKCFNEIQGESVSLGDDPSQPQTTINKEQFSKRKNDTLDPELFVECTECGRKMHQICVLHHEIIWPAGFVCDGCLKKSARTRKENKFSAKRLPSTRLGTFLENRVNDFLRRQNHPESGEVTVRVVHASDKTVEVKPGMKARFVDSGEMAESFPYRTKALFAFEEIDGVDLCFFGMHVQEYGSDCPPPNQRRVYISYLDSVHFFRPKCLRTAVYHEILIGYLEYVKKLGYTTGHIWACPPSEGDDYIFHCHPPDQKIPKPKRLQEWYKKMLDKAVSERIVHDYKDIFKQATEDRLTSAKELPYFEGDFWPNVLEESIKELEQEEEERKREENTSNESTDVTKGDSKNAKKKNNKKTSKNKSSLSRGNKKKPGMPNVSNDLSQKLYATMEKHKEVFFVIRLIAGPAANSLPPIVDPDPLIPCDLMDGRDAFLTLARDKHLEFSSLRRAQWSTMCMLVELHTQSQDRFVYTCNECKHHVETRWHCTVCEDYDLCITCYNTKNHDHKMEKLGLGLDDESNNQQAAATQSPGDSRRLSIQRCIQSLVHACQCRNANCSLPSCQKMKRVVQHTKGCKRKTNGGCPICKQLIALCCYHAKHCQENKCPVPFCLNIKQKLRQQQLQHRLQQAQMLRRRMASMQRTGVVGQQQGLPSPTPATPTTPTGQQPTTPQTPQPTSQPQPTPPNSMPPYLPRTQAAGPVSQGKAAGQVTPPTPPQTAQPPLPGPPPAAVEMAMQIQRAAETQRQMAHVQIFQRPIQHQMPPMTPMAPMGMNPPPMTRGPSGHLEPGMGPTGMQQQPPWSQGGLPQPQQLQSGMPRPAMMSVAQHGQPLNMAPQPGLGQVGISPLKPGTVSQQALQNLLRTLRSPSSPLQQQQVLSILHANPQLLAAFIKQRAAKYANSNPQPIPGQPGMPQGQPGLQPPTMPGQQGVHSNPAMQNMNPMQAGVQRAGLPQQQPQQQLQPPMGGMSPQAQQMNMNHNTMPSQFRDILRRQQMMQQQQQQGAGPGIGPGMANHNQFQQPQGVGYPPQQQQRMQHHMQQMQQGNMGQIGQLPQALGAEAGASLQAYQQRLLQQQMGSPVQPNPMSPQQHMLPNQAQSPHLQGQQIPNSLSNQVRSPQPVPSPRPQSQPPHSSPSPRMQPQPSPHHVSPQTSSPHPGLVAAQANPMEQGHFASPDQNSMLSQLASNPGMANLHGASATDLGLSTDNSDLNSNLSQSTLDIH

SMILES: Brc1ccc(-c2ncc(OCC3CCNCC3)nc2-c2ccc(Br)c(Br)c2)cc1Br
- IC50: 10 µM

Source: BindingDB's records for PubMed 35512565 (Baylor College of Medicine, 2022)
